Reference: ChEMBL document CHEMBL2331205, “Anti-hepatitis B virus and anti-cancer activities of novel isoflavone analogs” (Eur J Med Chem, 2013)

Legend:
[1] = system: Hepatitis B virus; experiment: Antiviral activity against HBV infected in human HepG2(2.2.15) cells assessed as inhibition of viral replication after 9 days by fluorescence PCR method; format: functional, organism-based; settings: HepG2 2.2.15, 216 h
In short: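 HepG2 2.2.15 cells given a range of compound concentrations for nine days; HBV DNA quantified by fluorescence PCR. IC50 taken as the concentration giving 50% inhibition of HBV DNA replication.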

[2] = Growth inhibition of human L02 cells after 48 hrs by MTT assay; format: functional, cell-based; settings: L02, 48 h
In short: (§1)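 Cells seeded at 8000/well, treated 24 h later in duplicate with a range of concentrations (DMSO stock 10 g/L diluted in fresh medium), 48 h at 37 °C, 5% CO2. MTT (5 mg/ml in PBS) added for 4 h, formazan dissolved in DMSO, absorbance read at 570 nm. IC50 is the concentration giving 50% survival.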

[3] = Growth inhibition of human QGY7701 cells after 48 hrs by MTT assay; format: functional; settings: QGY7701, 48 h; in short: as §1
[4] = system: Hepatitis B virus; experiment: Antiviral activity against HBV infected in human HepG2(2.2.15) cells assessed as inhibition of HBsAg production after 9 days by ELISA; format: functional, organism-based; settings: HepG2 2.2.15, 216 h
In short: (§2)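 HepG2 2.2.15 cells (HBV-producing) given a range of compound concentrations for nine days; culture supernatants collected and HBsAg or HBeAg levels measured by ELISA. IC50 taken as the concentration giving 50% inhibition of antigen level.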

[5] = Cytotoxicity against human HepG2(2.2.15) cells compound treated for 48 hrs followed by incubation for 9 days by MTT assay; format: cell-based
In short: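 HepG2 2.2.15 cells kept 48 h in plates before adding compounds (DMSO stocks serially diluted in medium), then incubated at 37 °C for 9 days. Media-only wells as blank. MTT (5 g/L) added 4 h before lysis in 10% SDS/50% DMF, pH 7.2; OD at 570 nm gives percent cell death; CC50 derived.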

[6] = system: Huh-7; experiment: Growth inhibition of human HuH7 cells after 48 hrs by MTT assay; format: functional, cell-based; settings: Huh-7, 48 h; in short: as §1
[7] = Selectivity index, ratio of CC50 for human HepG2(2.2.15) cells to IC50 for HBV infected in human HepG2(2.2.15) cells assessed as inhibition of HBsAg production; format: functional
In short: (§3)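 Selectivity index calculated as CC50 in HepG2 2.2.15 cells (MTT, 9-day exposure) divided by IC50 for HBeAg or HBsAg reduction (ELISA of 9-day supernatants).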

[8] = system: A549; experiment: Growth inhibition of human A549 cells after 48 hrs by MTT assay; format: functional, cell-based; settings: A549, 48 h; in short: as §1
[9] = Selectivity index, ratio of CC50 for human HepG2(2.2.15) cells to IC50 for HBV infected in human HepG2(2.2.15) cells assessed as inhibition of HBeAg production; format: functional; in short: as §3
[10] = system: HeLa; experiment: Growth inhibition of human HeLa cells after 48 hrs by MTT assay; format: functional, cell-based; in short: as §1
[11] = system: Hepatitis B virus; experiment: Antiviral activity against HBV infected in human HepG2(2.2.15) cells assessed as inhibition of HBeAg production after 9 days by ELISA; format: functional, organism-based; settings: HepG2 2.2.15, 216 h; in short: as §2
[12] = Selectivity index, ratio of CC50 for human HepG2(2.2.15) cells to IC50 for HBV infected in human HepG2(2.2.15) cells assessed as inhibition of viral replication; format: functional
In short: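 Selectivity index calculated as CC50 in HepG2 2.2.15 cells (MTT, 9-day exposure) divided by IC50 for HBV DNA reduction measured by fluorescence PCR after 9 days.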

Structure (SMILES): COc1ccc2c(=O)c(/C=C/C(=O)NCCc3ccc(F)cc3)coc2c1
- IC50 [1]: > 100 µM
- IC50 [2]: > 200 µM
- IC50 [3]: 24.8 µM
- IC50 [4]: 14.7 µM
- CC50 at 48 h [5]: 786 µM
- IC50 [6]: 29.2 µM
- Ratio CC50/IC50 [7]: 53.64
- IC50 [8]: 18.9 µM
- Ratio CC50/IC50 [9]: 53.45
- IC50 [10]: > 100 µM
- IC50 [11]: 14.7 µM

Structure (SMILES): Cc1ccccc1NC(=O)/C=C/c1coc2cc(O)ccc2c1=O
- IC50 [1]: > 100 µM
- IC50 [2]: > 200 µM
- IC50 [3]: 9.32 µM
- IC50 [4]: > 100 µM
- CC50 at 48 h [5]: 374 µM
- IC50 [6]: 11.1 µM
- IC50 [8]: > 100 µM
- IC50 [10]: 8.67 µM
- IC50 [11]: > 100 µM

Structure (SMILES): COc1ccc2c(=O)c(/C=C/C(=O)Nc3cc(C)ccc3C)coc2c1
- IC50 [1]: > 100 µM
- IC50 [2]: > 200 µM
- IC50 [3]: > 100 µM
- IC50 [4]: > 100 µM
- CC50 at 48 h [5]: 1100 µM
- IC50 [6]: 11.1 µM
- IC50 [8]: 15.5 µM
- IC50 [10]: 58.4 µM
- IC50 [11]: > 100 µM

Structure (SMILES): CCOc1ccc(NC(=O)/C=C/c2coc3cc(OC)ccc3c2=O)cc1
- IC50 [1]: > 100 µM
- IC50 [2]: > 200 µM
- IC50 [3]: > 100 µM
- IC50 [4]: > 100 µM
- CC50 at 48 h [5]: 460 µM
- IC50 [6]: 3.23 µM
- IC50 [8]: > 100 µM
- IC50 [10]: > 100 µM
- IC50 [11]: > 100 µM

Structure (SMILES): COc1ccc2c(=O)c(/C=C/C(=O)Nc3ccc(F)cc3)coc2c1
- IC50 [1]: > 100 µM
- IC50 [2]: > 200 µM
- IC50 [3]: > 100 µM
- IC50 [4]: > 100 µM
- CC50 at 48 h [5]: 743 µM
- IC50 [6]: 33.9 µM
- IC50 [8]: 26.8 µM
- IC50 [10]: 9.68 µM
- IC50 [11]: > 100 µM

Structure (SMILES): O=c1[nH]cc(F)c(=O)[nH]1 [FLUOROURACIL]
- IC50 [6]: 15.8 µM

Structure (SMILES): COc1ccc2c(=O)c(/C=C/C(=O)NCCc3ccccc3F)coc2c1
- IC50 [1]: > 100 µM
- IC50 [2]: > 200 µM
- IC50 [3]: 81.7 µM
- IC50 [4]: 47.9 µM
- CC50 at 48 h [5]: 457 µM
- IC50 [6]: > 100 µM
- Ratio CC50/IC50 [7]: 9.55
- IC50 [8]: 10.3 µM
- IC50 [10]: 12.2 µM
- IC50 [11]: > 100 µM

Structure (SMILES): COc1cccc(NC(=O)/C=C/c2coc3cc(OC)ccc3c2=O)c1
- IC50 [1]: > 100 µM
- IC50 [2]: > 200 µM
- IC50 [3]: 39.1 µM
- IC50 [4]: > 100 µM
- CC50 at 48 h [5]: 1130 µM
- IC50 [6]: 11.1 µM
- IC50 [8]: 12.8 µM
- IC50 [10]: 19.2 µM
- IC50 [11]: > 100 µM

Structure (SMILES): COc1ccc2c(=O)c(/C=C/C(=O)Nc3ccccc3Cl)coc2c1
- IC50 [1]: > 100 µM
- IC50 [2]: > 200 µM
- IC50 [3]: 23 µM
- IC50 [4]: > 100 µM
- CC50 at 48 h [5]: 1010 µM
- IC50 [6]: 58.4 µM
- IC50 [8]: 29.9 µM
- IC50 [10]: 22.4 µM
- IC50 [11]: > 100 µM

Structure (SMILES): COc1ccc2c(=O)c(/C=C/C(=O)NCc3ccc(C)cc3)coc2c1
- IC50 [1]: 53.5 µM
- IC50 [2]: > 200 µM
- IC50 [3]: 10.2 µM
- IC50 [4]: 82.6 µM
- CC50 at 48 h [5]: 257 µM
- IC50 [6]: 14.3 µM
- Ratio CC50/IC50 [12]: 4.81
- Ratio CC50/IC50 [7]: 3.11
- IC50 [8]: > 100 µM
- IC50 [10]: > 100 µM
- IC50 [11]: > 100 µM

Structure (SMILES): O=C(/C=C/c1coc2cc(O)ccc2c1=O)NCc1ccccc1
- IC50 [1]: > 100 µM
- IC50 [2]: > 200 µM
- IC50 [3]: 63 µM
- IC50 [4]: > 100 µM
- CC50 at 48 h [5]: 436 µM
- IC50 [6]: 4.69 µM
- IC50 [8]: > 100 µM
- IC50 [10]: > 100 µM
- IC50 [11]: > 100 µM
